The values that follow come from ChEMBL document CHEMBL1926571, “Design, synthesis and the effect of 1,2,3-triazole sialylmimetic neoglycoconjugates on Trypanosoma cruzi and its cell surface trans-sialidase” (Bioorg Med Chem, 2012).

The nature of data set [1]: (§1) Inhibition of Trypanosoma cruzi trans-Sialidase.
In data set [2] the test system is Trypanosoma cruzi. The data set is described as follows: Antitrypanosomal activity against Trypanosoma cruzi […] infected in monkey LLC-MK2 cells after 4 days by beta-galactosidase reporter gene assay. The class given is functional, organism-based. Particulars: LLC-MK2, 96 h. The essentials: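 LLC-MK2 cells in phenol-red-free RPMI with 10% FBS, 2×10^3/well, grown 24 h, then infected with 1×10^4 trypomastigotes of T. cruzi Tulahuen expressing E. coli β-galactosidase; compounds added 24 h later (0.5 mM–3.5 µM) for 4 days. Lysed with PBS/0.5% Triton X-100 containing 100 µM CPRG, 4 h at 37 °C, A570. Concentration giving 50% trypanocidal activity reported as IC50.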
(In a reporter assay the amount or activity of a reporter protein is the signal.)

Data set [3] concerns Trypanosoma cruzi. The data set is described as follows: Inhibition of Trypanosoma cruzi N-terminus His-tagged trans-Sialidase using MuNANA as substrate at 0.5 mM after 10 mins by fluorometric analysis. The method in brief:
(§2)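 Recombinant His-tagged 70 kDa enzyme truncated of C-terminal repeats, retaining catalytic N-terminal domain. Triplicate wells: pH 7.4 phosphate buffer, enzyme and inhibitor (added as 4.0 or 2.0 mM solution, 1.0 or 0.5 mM final) preincubated 10 min at 26 °C; MuNANA added at 0.1 mM final. Released methylumbelliferone fluorescence (ex 360/em 460 nm) read after 10 min; percent inhibition.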

A short description of data set [4]: Cytotoxicity against C57BL/6 mouse spleen cells assessed as cell death at 0.5 mM after 24 hrs by propidium iodide staining-based flow cytometric analysis. Particulars: 500 µM. The essentials: (§3)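 Spleen cells from C57BL/6 mice, red cells lysed 5 min (Tris-HCl pH 7.5/ammonium chloride), in RPMI 1640 with 10% FBS at 5×10^5 cells/well, exposed to a range of compound concentrations for 24 h at 37 °C. Tween 20 at 0.5% as death control. Stained with 10 µg/mL propidium iodide, read by flow cytometry.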
On the technique in general: A flow cytometer gives signals particle by particle.

The test system of data set [5] is Trypanosoma cruzi. The data set is described as follows: Inhibition of Trypanosoma cruzi N-terminus His-tagged trans-Sialidase using MuNANA as substrate at 1 mM after 10 mins by fluorometric analysis. The essentials: as §2
The nature of data set [6]: Binding affinity to Trypanosoma cruzi trans-Sialidase by surface plasmon resonance assay. For orientation: SPR reads the build-up and loss of mass on a sensor chip optically.
Data set [7] can be described thus: Cytotoxicity against C57BL/6 mouse spleen cells assessed as cell death at 500 to 780 uM mM after 24 hrs by propidium iodide staining-based flow cytometric analysis. Particulars: 7.8 µM, in the assay text read “500 to 7.8 uM” for “500 to 780 uM”. The method in brief: as §3
The nature of data set [8]: Cytotoxicity against C57BL/6 mouse spleen cells assessed as cell death at 250 to 780 uM mM after 24 hrs by propidium iodide staining-based flow cytometric analysis. Particulars: 7.8 µM, in the assay text read “250 to 7.8 uM” for “250 to 780 uM mM”. The essentials:
as §3

The test system of data set [9] is Trypanosoma cruzi. Described as §1. Particulars: concentration not given here.

Structures are written as SMILES. Some results are limits rather than exact numbers.

The IC50 is the concentration at which inhibition is half-maximal. The compound `O=c1c(O)c(-c2cc(O)c(O)c(O)c2)oc2cc(O)cc(O)c12` [MYRICETIN] showed an IC50 in data set [1] of 580 nM.
`Cc1ccc(S(=O)(=O)Nc2cccc(C(=O)/C=C/c3ccc(O)c(O)c3)c2)cc1` came in with an IC50 in data set [1] of 2500 nM.
Broadly, the inhibition is the percentage by which the read-out fell short of the control. For `CO[C@H]1O[C@H](CO)[C@H](O)[C@H](OCc2cn(C(C(=O)O)C(C)O)nn2)[C@H]1O` (some centres undefined), the IC50 in the data set on Trypanosoma cruzi [2] amounted to 369 µM. In addition, the inhibition in the data set on Trypanosoma cruzi [3] is 1.5%; with Trypanosoma cruzi [5] it was 5%. Besides, the Activity in [4] is given as greater than 80%.
`CC(=O)N[C@H]1[C@H]([C@H](O)[C@H](O)CO)O[C@@](OCc2cn([C@@H]3O[C@H](CO)[C@H](O)[C@H](O)[C@H]3O)nn2)(C(=O)O)C[C@@H]1O` showed an IC50 with Trypanosoma cruzi [2] of 475 µM. For the same compound, the inhibition was determined as 1.5% in the data set with Trypanosoma cruzi [3] and 88% with Trypanosoma cruzi [5]. For the same compound, the Activity in [4] is on record as greater than 80%.
The Kd is the equilibrium constant for the complex coming apart. For the compound `CC(=O)N[C@H]1[C@H]([C@H](O)[C@H](O)CO)O[C@@](CCCc2ccccc2)(C(=O)O)C[C@@H]1O`, the Kd in [6] is 160 µM.
`O=C(Cn1ccnc1[N+](=O)[O-])NCc1ccccc1` [BENZNIDAZOLE]: the IC50 in the data set on Trypanosoma cruzi [2] was found to be 125 µM.
For the compound `CC(=O)N[C@H]1[C@H]([C@H](O)[C@H](O)CO)O[C@@](OCc2cn([C@@H]3[C@@H](O)[C@@H](O)O[C@H](CO)[C@H]3O)nn2)(C(=O)O)C[C@@H]1O`, the Activity result in data set [7] is listed as “Non-toxic”. The IC50 in the data set on Trypanosoma cruzi [2] turned out to be 726 µM. Moreover, the inhibition in the data set with Trypanosoma cruzi [3] was 1.5%; in the data set on Trypanosoma cruzi [5], 67%.
`CC(=O)N[C@H]1[C@H]([C@H](O)[C@H](O)CO)O[C@@](OCc2cn(C[C@H]3O[C@H](O)[C@H](O)[C@@H](O)[C@H]3O)nn2)(C(=O)O)C[C@@H]1O` yielded an IC50 in the data set on Trypanosoma cruzi [2] of 260 µM. Moreover, the values for the inhibition in the data set on Trypanosoma cruzi [3] and in the data set on Trypanosoma cruzi [5] were 30% and 91%, respectively. The Activity is given as 55% in data set [4] and “Non-toxic” in data set [8].
For the compound `Cc1ccc(S(=O)(=O)N2c3ccccc3C(=O)C3=Cc4cc(O)c(O)c5c(O)c(O)cc(c45)C32)cc1` (centres undefined), the half-inhibitory concentration (IC50) in data set [1] stood at 600 nM.
For `CCCCCCCCO[C@@H]1O[C@H](COC)[C@H](O)[C@H](O)[C@H]1O`, in the data set on Trypanosoma cruzi [9], the inhibition turned out to be 75%.
Regarding `Cc1ccc(S(=O)(=O)Nc2ccc(C(=O)/C=C/c3ccc(O)c(O)c3)cc2)cc1`, in [1], the IC50 came out at 900 nM.
As to `CC(=O)N[C@H]1[C@H]([C@H](O)[C@H](O)CO)O[C@@](OCc2cn([C@H]3[C@@H](O)[C@H](O)O[C@H](CO)[C@@H]3O)nn2)(C(=O)O)C[C@@H]1O`, the Activity entry in data set [7] is reported as “Non-toxic”. Also, the IC50 in the data set with Trypanosoma cruzi [2] was greater than 2000 µM. Besides, the inhibition amounted to 1.5% in the data set on Trypanosoma cruzi [3] and 69% with Trypanosoma cruzi [5].
For the compound `CCCCCCCCO[C@@H]1O[C@H](CO)[C@H](O)[C@H](O)[C@H]1O`, the inhibition in the data set with Trypanosoma cruzi [9] was 84%.
